PP5 inh: inhibitors of human protein phosphatase 5 (PP5). inhibition, % at 6.7 µM. actives 0.18% (n = 320,000). purified PP5c, OMFP substrate fluorescence;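 active = inhibition above the campaign's mean inhibition across all tested compounds plus 3 SD, cut at about 9.5% in these data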
ZTA DNA inh: blocks Epstein-Barr virus ZTA, an EBNA-1 counter-screen; P03206; ZTA-DNA binding, fluorescence polarization; inhibition, % at 11 µM; actives 0.15% (n = 320,000); in the data active = inhibition above about 33%
Target sequence (P03206 whole entry, looked up): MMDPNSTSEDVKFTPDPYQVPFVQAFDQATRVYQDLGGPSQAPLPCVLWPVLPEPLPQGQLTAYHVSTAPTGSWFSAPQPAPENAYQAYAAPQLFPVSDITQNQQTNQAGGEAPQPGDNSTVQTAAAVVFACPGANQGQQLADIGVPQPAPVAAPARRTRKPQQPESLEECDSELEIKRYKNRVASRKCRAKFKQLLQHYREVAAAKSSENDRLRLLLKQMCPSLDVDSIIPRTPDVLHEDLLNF
core dimer inh: HCV core protein dimerization inhibition. actives 0.33% (n = 300,000). inhibition, % at 5 µM. TR-FRET GST/Flag-core106 dimerization, 1536-well;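 active = inhibition above the mean of all tested compounds plus 3 SD, set per screening campaign, cut at about 45% in these data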
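Test system: GST/Flag-tagged HCV core106 proteins; Medium: KF-containing HEPES buffer, pH 7.45, DTT, CHAPS, BSA; Times: compound-protein-antibody incubation 4 h at 22.5 °C; Detection: TR-FRET 671 and 617 nm emission; Benchmarks: wells lacking GST-core106 and wells with excess unlabelled core106.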
EBNA-1 inh: blocks EBNA-1 binding to DNA; EBNA-1 DNA binding, fluorescence polarization; inhibition, % at 14.8 µM; actives 0.34% (n = 300,000); AID 1950; in the data active = inhibition above about 28%
PP1 counter: blocks human PP1-alpha phosphatase, a PP5 counter-screen. AID 2235. actives 0.9% (n = 320,000). inhibition, % at 6.7 µM. purified PP1alpha, OMFP fluorescence;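 active = inhibition above the mean inhibition of all tested compounds plus 3 SD, computed separately for each screening campaign, cut at about 15% in these data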
Target sequence (P62136 whole entry, looked up): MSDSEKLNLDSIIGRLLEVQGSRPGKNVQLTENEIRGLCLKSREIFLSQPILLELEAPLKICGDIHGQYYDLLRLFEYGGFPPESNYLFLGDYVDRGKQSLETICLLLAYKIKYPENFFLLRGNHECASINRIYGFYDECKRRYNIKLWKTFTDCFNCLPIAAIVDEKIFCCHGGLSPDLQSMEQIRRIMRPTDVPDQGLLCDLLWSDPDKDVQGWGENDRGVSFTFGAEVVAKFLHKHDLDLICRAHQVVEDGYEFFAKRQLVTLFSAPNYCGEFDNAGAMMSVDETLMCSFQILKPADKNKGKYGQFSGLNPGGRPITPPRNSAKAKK
PP1 confirm: confirmation of human PP1 phosphatase inhibitors. shares compounds with PP1 counter. purified PP1alpha, OMFP substrate fluorescence. inhibition, % at 6.7 µM. actives 52% (n = 1,900);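 active = mean PP1 inhibition above a set limit taken from the earlier primary screen, cut at about 15% in these data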
PP5 counter: inhibits human PP5 phosphatase in PP1 counter-screen; purified PP5c, OMFP fluorescence; inhibition, % at 6.7 µM; actives 4% (n = 1,900); shares compounds with PP1 counter; AID 2360;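 active = mean PP5 inhibition over triplicate wells above about 9.5% taken from the earlier PP1 screen, limit read from the data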
Of the large screens only hits and unclear results are named; the others gave an inactive call (follow-up assays come after a bar, where shown). In the library only some 1.7% were active in any assay of this set; here they are far more common.

CCN1/C(=C/C=C/C=C/C=C/c2sc3ccccc3[n+]2CC)Sc2ccccc21	ZTA DNA inh 60, EBNA-1 inh 42, PP1 counter 20 | PP1 confirm 39 | PP5 counter inactive
Cc1cccc(-n2c(-c3ccncc3)n[nH]c2=S)c1C	core dimer inh 49.1, PP1 counter 18.6 | PP1 confirm inactive | PP5 counter inactive
O=C(N/N=C/c1ccc([N+](=O)[O-])o1)c1cc(-c2ccc(-c3ccccc3)cc2)nc2ccccc12	core dimer inh 67, PP1 counter 27 | PP1 confirm 29 | PP5 counter inactive
CCc1ccc(C2C(C#N)=C(N)SC(N)=C2C#N)cc1	none
Cc1ccccc1Nc1nc(NCc2ccco2)c2ccccc2n1	PP1 counter 25 | PP1 confirm inactive | PP5 counter inactive
CCc1nnc(NC(=O)c2sc3nc4c(cc3c2N)CCCCCC4)s1	PP1 counter 22 | PP1 confirm 29 | PP5 counter inactive
CCCCC1=CC2=C(c3ccco3)C(=O)C(C)(OC(=O)c3ccc(OC)cc3)C(=O)C2=CN1CCCCO (stereo not given)	none
COc1ccc(C(=O)/C=C/Nc2cccc(C)n2)cc1OC	PP1 counter 35 | PP1 confirm inactive | PP5 counter inactive
CCCC[n+]1c2ccccc2cc2ccccc21	PP1 counter 22.3 | PP1 confirm 19.1 | PP5 counter inactive
CCSc1ccc2cc(OC)ccc2[n+]1CC	none
CCc1ccc([C@@H]2CC=C(C(=O)O)[C@H](c3ccc(Cl)cc3)N2S(=O)(=O)c2ccc(C)cc2)cc1	PP1 counter 19 | PP1 confirm inactive | PP5 counter inactive
CCOC(=O)/C=c1\s/c(=C\c2ccc(-c3ccccc3)cc2)c(=O)n1CC(=O)NCc1ccc2c(c1)OCO2	none
COc1ccc(OC)c(C2CC(=O)N3CN(c4ccccc4)CSC3=C2C#N)c1 (stereo not given)	none
CCCCC1=CC2=CC(=O)C(C)(O)C(=O)C2=CO1 (stereo not given)	PP1 counter 18.5 | PP1 confirm inactive | PP5 counter inactive
COc1cc2c(cc1NC(=O)c1cc(-c3cccnc3)nc3ccc(C)cc13)oc1ccccc12	none
N#Cc1c(-c2ccco2)cc(-c2cccnc2)nc1N	PP1 counter 28 | PP1 confirm inactive | PP5 counter inactive
O=C1OC(c2ccccc2)c2ccc3ccccc3c21 (stereo not given)	PP1 counter 19 | PP1 confirm inactive | PP5 counter inactive
N#Cc1c(-c2ccccc2)nc(SCc2ccc(Cl)cc2)[nH]c1=O	PP1 counter 18 | PP1 confirm inactive | PP5 counter inactive
COc1ccc(C2=NN(C(=O)c3ccco3)C(c3ccco3)C2)cc1OC (stereo not given)	none
COC(=O)CCC(=O)OC1(C)C(=O)C=C2C=C(C3CC3)N(c3ccc(CO)cc3)C=C2C1=O (stereo not given)	core dimer inh 69, PP1 counter 19 | PP1 confirm 20 | PP5 counter 9.9
Cc1ccc(CN2C(=O)C(C)Nc3ncnc(N4CCOCC4)c32)cc1 (stereo not given)	none
COCCN(C(=O)COC(=O)c1cc2c(s1)CCC2)c1c(N)n(Cc2ccccc2)c(=O)[nH]c1=O	core dimer inh 69, PP1 counter 18 | PP1 confirm inactive | PP5 counter inactive
CCCC(=O)NC(c1ccco1)c1cc(Cl)c2cccnc2c1O (stereo not given)	none
O=C1CC(=O)C(n2cncn2)C(c2cccc(Cl)c2)C1 (stereo not given)	PP1 counter 22 | PP1 confirm inactive | PP5 counter inactive
CCCC(=O)NC(c1cccs1)c1cc(Cl)c2cccnc2c1O (stereo not given)	PP1 counter 27 | PP1 confirm 23 | PP5 counter inactive
C[C@]12C=CC(=O)C=C1CC[C@@H]1C2=CC[C@]2(C)[C@@H](C(=O)CN3CCN(c4cc(N5CCCC5)nc(N5CCCC5)n4)CC3)CC[C@@H]12	PP5 inh 13, PP1 counter 26 | PP1 confirm 50 | PP5 counter 25
CCCCC1=CC2=C(c3ccco3)C(=O)C(C)(OC(=O)c3ccc(OC)cc3)C(=O)C2=CN1C1CC1 (stereo not given)	none
COc1ccc(C)cc1NC(=O)c1cc2c(s1)CCC2	PP1 counter 18 | PP1 confirm inactive | PP5 counter inactive
COc1ccc(-c2[nH]ncc2CN2CCC(C(=O)N3CCOCC3)CC2)c(F)c1	none
COc1ccc(C2C(C(=O)c3ccco3)=C(O)C(=O)N2CCOCCO)cc1OC (stereo not given)	none
O=C(Nc1nc2n(n1)C(c1ccc(Cl)cc1)CC(c1ccc(Cl)cc1)N2)c1ccco1 (stereo not given)	PP1 counter 23 | PP1 confirm 16 | PP5 counter inactive
O=C(CNS(=O)(=O)c1ccc(Br)cc1Cl)OCC(=O)c1ccc[nH]1	PP1 counter 35 | PP1 confirm inactive | PP5 counter inactive
CC(C)(C)C(=O)Nc1cccc(-c2nc3ccccc3[nH]2)c1	PP1 counter 23 | PP1 confirm inactive | PP5 counter inactive
O=C1NCN(c2ccccc2)C12CCN(CCCC(c1ccc(F)cc1)c1ccc(F)cc1)CC2	PP1 counter 19 | PP1 confirm inactive | PP5 counter inactive
O=C(COc1ccc(Cl)cc1)Nc1nnc(-c2ccc3c(c2)CCCC3)o1	none
COc1ccc(Cl)cc1C(=O)NNC(=O)c1csc(N2CCOCC2)n1	none
CCOC(=O)c1sc(-c2ccc(Cl)cc2Cl)nc1O	PP1 counter 21 | PP1 confirm 21 | PP5 counter inactive
CN(CC(=O)N1CCN(Cc2ccccc2)CC1)C(=O)Cc1cccc2ccccc12	none (no result: core dimer inh, EBNA-1 inh)
CCOC(=O)c1sc(N2C(=O)C(O)=C(C(=O)c3ccco3)C2c2ccc(C)o2)nc1C (stereo not given)	PP1 counter 23 | PP1 confirm 23 | PP5 counter inactive
Cc1ccc(OCCn2c(NC(=O)c3ccco3)nc3ccccc32)cc1	none
C=CCOC(=O)C1=C(C)NC(SCC(=O)Nc2nccs2)=C(C#N)C1c1ccc(Cl)cc1 (stereo not given)	PP1 counter 23 | PP1 confirm inactive | PP5 counter inactive
CCOc1ccccc1C(=O)OCC(=O)Nc1nnc(-c2ccccc2)o1	none
C#CCOCCOCCOCCNc1nc(N2CCOCC2)nc(N2CCN(C(=O)[C@H](Cc3cc4ccccc4[nH]3)n3cc([C@@H](N)CC(C)C)nn3)CC2)n1	none
C/C(CC(=O)Nc1ccc(Cl)c(C(F)(F)F)c1)=N\NC(=O)c1cc2ccccc2cc1O	PP1 counter 19 | PP1 confirm inactive | PP5 counter inactive
CN(C)c1ccc(NC(=S)NC23CC4CC(CC(C4)C2)C3)cc1	none

Bioassay records deposited in PubChem BioAssay by The Scripps Research Institute Molecular Screening Center.
